Laboratory results from ChEMBL document CHEMBL1133607, “Nonpeptide analogues of dynorphin A(1-8): design, synthesis, and pharmacological evaluation of kappa-selective agonists” (J Med Chem, 2000).
Residues, ends and D or L forms follow the SMILES beside them. *: point of attachment. X1 = CC1C2Cc3ccc(O)cc3[C@]1(C)CCN2CC1C[C@]1(C(=O)*)c1ccccc1

What follows are compounds tested against Mu-type opioid receptor (Rattus norvegicus, UniProt P33535) (assay: Displacement of [3H]diprenorphine from opioid receptor mu 1 on crude membrane fractions obtained from whole rat brain (minus cerebellum)).
Sequence of Mu-type opioid receptor (P33535 whole entry): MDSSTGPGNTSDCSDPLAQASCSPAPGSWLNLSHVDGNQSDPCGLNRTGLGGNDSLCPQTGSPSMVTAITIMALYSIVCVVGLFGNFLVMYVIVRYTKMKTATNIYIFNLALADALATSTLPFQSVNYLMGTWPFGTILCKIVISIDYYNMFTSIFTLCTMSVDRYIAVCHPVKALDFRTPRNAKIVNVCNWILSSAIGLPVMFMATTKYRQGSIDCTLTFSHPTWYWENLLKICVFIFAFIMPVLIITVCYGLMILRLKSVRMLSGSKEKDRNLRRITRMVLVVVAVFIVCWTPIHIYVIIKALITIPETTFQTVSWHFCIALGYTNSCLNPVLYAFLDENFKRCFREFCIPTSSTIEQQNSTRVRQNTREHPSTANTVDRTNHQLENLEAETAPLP
Type: tissue-based
Method in brief: (§1)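 Rat whole-brain (minus cerebellum) crude membranes, 1 mg protein/tube, in 50 mM Tris-HCl pH 7.4 with aprotinin, leupeptin and bacitracin. […] U50,488 and DADLE (300 nM each) saturate κ and δ sites; 1 µM DAMGO defines nonspecific binding. Compounds tested at 10^-11 to 10^-5 M. Ki values are the mean of three experiments in duplicate.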

SMILES | Ki [nM]
CC(C)CC(NC(=O)[C@]1(c2ccccc2)CC1CN1CC[C@@]2(C)c3cc(O)ccc3CC1C2C)C(=O)NCCCCCN (stereo partly drawn) | 3250
CCCC(=N)NCCCCCCNC(=O)C(CC(C)C)NC(=O)[C@]1(c2ccccc2)CC1CN1CC[C@@]2(C)c3cc(O)ccc3CC1C2C (stereo partly drawn) | 1900
CC(C)CC(NC(=O)CNC(=O)[C@]1(c2ccccc2)CC1CN1CC[C@@]2(C)c3cc(O)ccc3CC1C2C)C(=O)NCCCCCCNC(=N)N (stereo partly drawn) | 3350
CC(C)CC(NC(=O)CNC(=O)[C@]1(c2ccccc2)CC1CN1CC[C@@]2(C)c3cc(O)ccc3CC1C2C)C(=O)NCCCCCNC(=N)N (stereo partly drawn) | 3850
CCC(=N)NCCCNC(=O)C(CC(C)C)NC(=O)[C@]1(c2ccccc2)CC1CN1CC[C@@]2(C)c3cc(O)ccc3CC1C2C (stereo partly drawn) | 4980
CCCC(=N)NCCCNC(=O)C(CC(C)C)NC(=O)[C@]1(c2ccccc2)CC1CN1CC[C@@]2(C)c3cc(O)ccc3CC1C2C (stereo partly drawn) | 3570

Each compound was assayed against Kappa-type opioid receptor (Cavia porcellus, UniProt P41144) (assay: Displacement of [3H]-U-69,593 from Opioid receptor kappa 1 in guinea pig cerebellar.).
Sequence of Kappa-type opioid receptor (P41144 whole entry): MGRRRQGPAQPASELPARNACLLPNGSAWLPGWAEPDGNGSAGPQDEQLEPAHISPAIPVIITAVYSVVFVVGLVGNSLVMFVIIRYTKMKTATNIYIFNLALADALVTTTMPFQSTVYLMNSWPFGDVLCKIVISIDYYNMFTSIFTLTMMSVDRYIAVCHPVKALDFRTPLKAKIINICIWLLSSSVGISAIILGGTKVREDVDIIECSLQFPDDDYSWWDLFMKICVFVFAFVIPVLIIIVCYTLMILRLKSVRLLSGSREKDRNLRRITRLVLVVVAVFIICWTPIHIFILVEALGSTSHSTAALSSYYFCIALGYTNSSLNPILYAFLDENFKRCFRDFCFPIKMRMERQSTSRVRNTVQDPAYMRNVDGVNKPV

SMILES | Ki [nM]
CC(C)CC(NC(=O)[C@]1(c2ccccc2)CC1CN1CC[C@@]2(C)c3cc(O)ccc3CC1C2C)C(=O)NCCCCCN (stereo partly drawn) | 276
CCCC(=N)NCCCCCCNC(=O)C(CC(C)C)NC(=O)[C@]1(c2ccccc2)CC1CN1CC[C@@]2(C)c3cc(O)ccc3CC1C2C (stereo partly drawn) | 122
CC(C)CC(NC(=O)CNC(=O)[C@]1(c2ccccc2)CC1CN1CC[C@@]2(C)c3cc(O)ccc3CC1C2C)C(=O)NCCCCCCNC(=N)N (stereo partly drawn) | 35.5
CC(C)CC(NC(=O)CNC(=O)[C@]1(c2ccccc2)CC1CN1CC[C@@]2(C)c3cc(O)ccc3CC1C2C)C(=O)NCCCCCNC(=N)N (stereo partly drawn) | 47.5
CCC(=N)NCCCNC(=O)C(CC(C)C)NC(=O)[C@]1(c2ccccc2)CC1CN1CC[C@@]2(C)c3cc(O)ccc3CC1C2C (stereo partly drawn) | 254
CCCC(=N)NCCCNC(=O)C(CC(C)C)NC(=O)[C@]1(c2ccccc2)CC1CN1CC[C@@]2(C)c3cc(O)ccc3CC1C2C (stereo partly drawn) | 238

These compounds were tested against Opioid receptors; mu & kappa (UniProt P41145+P35372) (assay: Ratio of affinity towards mu and kappa opioid receptors).
Sequence of Opioid receptors; mu & kappa (P35372 whole entry, looked up): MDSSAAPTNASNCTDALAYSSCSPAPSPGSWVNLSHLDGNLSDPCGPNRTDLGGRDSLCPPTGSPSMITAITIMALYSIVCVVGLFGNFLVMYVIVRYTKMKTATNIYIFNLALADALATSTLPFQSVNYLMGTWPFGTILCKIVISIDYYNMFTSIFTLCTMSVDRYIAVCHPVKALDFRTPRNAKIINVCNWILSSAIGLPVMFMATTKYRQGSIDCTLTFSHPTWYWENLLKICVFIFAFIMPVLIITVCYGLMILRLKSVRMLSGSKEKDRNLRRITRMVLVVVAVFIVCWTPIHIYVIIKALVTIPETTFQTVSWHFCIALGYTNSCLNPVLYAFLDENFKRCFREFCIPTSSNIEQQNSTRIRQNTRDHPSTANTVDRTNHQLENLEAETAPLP
Sequence of Opioid receptors; mu & kappa (P41145 whole entry, looked up): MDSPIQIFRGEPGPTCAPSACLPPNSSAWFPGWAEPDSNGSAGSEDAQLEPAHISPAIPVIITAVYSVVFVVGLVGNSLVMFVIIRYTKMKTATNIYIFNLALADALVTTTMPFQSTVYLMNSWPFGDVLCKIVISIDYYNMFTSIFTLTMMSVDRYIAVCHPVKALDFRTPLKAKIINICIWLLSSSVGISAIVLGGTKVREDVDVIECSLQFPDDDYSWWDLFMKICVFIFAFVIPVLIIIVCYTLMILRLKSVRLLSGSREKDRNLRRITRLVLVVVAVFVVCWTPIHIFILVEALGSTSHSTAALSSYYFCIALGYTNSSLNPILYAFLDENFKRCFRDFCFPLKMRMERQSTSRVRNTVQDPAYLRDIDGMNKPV
Type: protein assay

SMILES | Selectivity ratio
CC(C)CC(NC(=O)CNC(=O)[C@]1(c2ccccc2)CC1CN1CC[C@@]2(C)c3cc(O)ccc3CC1C2C)C(=O)NCCCCCCN=C(N)N (stereo partly drawn) | 94.3
CC(C)CC(NC(=O)[C@]1(c2ccccc2)CC1CN1CC[C@@]2(C)c3cc(O)ccc3CC1C2C)C(=O)NCCCCCN=C(N)N (stereo partly drawn) | 12.9
CC[C@H](C)[C@H](NC(=O)[C@H](CCCN=C(N)N)NC(=O)[C@H](CCCN=C(N)N)NC(=O)CNC(=O)[C@]1(c2ccccc2)CC1CN1CC[C@@]2(C)c3cc(O)ccc3CC1C2C)C(=O)OC (stereo partly drawn) (X1-GRRI-OMe) | 42.4
CC(C)CC(NC(=O)CNC(=O)[C@]1(c2ccccc2)CC1CN1CC[C@@]2(C)c3cc(O)ccc3CC1C2C)C(=O)NCCCN=C(N)N (stereo partly drawn) | 128
CC(C)CC(NC(=O)[C@]1(c2ccccc2)CC1CN1CC[C@@]2(C)c3cc(O)ccc3CC1C2C)C(=O)NCCCCCN (stereo partly drawn) | 11.8
CCCC(=N)NCCCCCCNC(=O)C(CC(C)C)NC(=O)[C@]1(c2ccccc2)CC1CN1CC[C@@]2(C)c3cc(O)ccc3CC1C2C (stereo partly drawn) | 15.6
CCC(=N)NCCCNC(=O)C(CC(C)C)NC(=O)[C@]1(c2ccccc2)CC1CN1CC[C@@]2(C)c3cc(O)ccc3CC1C2C (stereo partly drawn) | 19.6
CCCC(=N)NCCCNC(=O)C(CC(C)C)NC(=O)[C@]1(c2ccccc2)CC1CN1CC[C@@]2(C)c3cc(O)ccc3CC1C2C (stereo partly drawn) | 15
CC(C)CC(NC(=O)CNC(=O)[C@]1(c2ccccc2)CC1CN1CC[C@@]2(C)c3cc(O)ccc3CC1C2C)C(=O)NCCCCCN=C(N)N (stereo partly drawn) | 81.1

Each compound was assayed against Delta-type opioid receptor (Rattus norvegicus, UniProt P33533) (assay: Displacement of [3H]diprenorphine opioid receptor delta 1 on crude membrane fractions obtained from the whole rat brain (minus cerebellum)).
Sequence of Delta-type opioid receptor (P33533 whole entry): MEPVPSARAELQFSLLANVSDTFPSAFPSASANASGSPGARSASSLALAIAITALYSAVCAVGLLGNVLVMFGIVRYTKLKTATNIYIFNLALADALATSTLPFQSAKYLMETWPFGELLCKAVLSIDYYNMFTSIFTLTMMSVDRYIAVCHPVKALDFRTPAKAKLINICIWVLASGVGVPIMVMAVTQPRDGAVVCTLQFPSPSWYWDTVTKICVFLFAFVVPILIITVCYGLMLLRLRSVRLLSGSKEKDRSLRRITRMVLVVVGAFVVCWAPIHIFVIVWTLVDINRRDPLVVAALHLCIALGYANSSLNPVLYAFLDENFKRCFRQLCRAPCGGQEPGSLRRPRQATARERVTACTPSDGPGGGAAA
Type: tissue-based
Method in brief: as §1, with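 “DAMGO” for “DADLE”, “µ” for “δ”, “DPDPE” for “DAMGO”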

SMILES | Ki [nM]
CCCC(=N)NCCCCCCNC(=O)C(CC(C)C)NC(=O)[C@]1(c2ccccc2)CC1CN1CC[C@@]2(C)c3cc(O)ccc3CC1C2C (stereo partly drawn) | 3460
CC(C)CC(NC(=O)CNC(=O)[C@]1(c2ccccc2)CC1CN1CC[C@@]2(C)c3cc(O)ccc3CC1C2C)C(=O)NCCCCCCNC(=N)N (stereo partly drawn) | 2990
CC(C)CC(NC(=O)CNC(=O)[C@]1(c2ccccc2)CC1CN1CC[C@@]2(C)c3cc(O)ccc3CC1C2C)C(=O)NCCCCCNC(=N)N (stereo partly drawn) | 3480

Species on record: Cavia porcellus
Assay: Ratio of affinity towards delta to kappa opioid receptor

SMILES | Selectivity ratio
CC(C)CC(NC(=O)CNC(=O)[C@]1(c2ccccc2)CC1CN1CC[C@@]2(C)c3cc(O)ccc3CC1C2C)C(=O)NCCCCCCN=C(N)N (stereo partly drawn) | 84.2
CC(C)CC(NC(=O)CNC(=O)[C@]1(c2ccccc2)CC1CN1CC[C@@]2(C)c3cc(O)ccc3CC1C2C)C(=O)NCCCN=C(N)N (stereo partly drawn) | 51.4
CCCC(=N)NCCCCCCNC(=O)C(CC(C)C)NC(=O)[C@]1(c2ccccc2)CC1CN1CC[C@@]2(C)c3cc(O)ccc3CC1C2C (stereo partly drawn) | 28.4
CC(C)CC(NC(=O)CNC(=O)[C@]1(c2ccccc2)CC1CN1CC[C@@]2(C)c3cc(O)ccc3CC1C2C)C(=O)NCCCCCN=C(N)N (stereo partly drawn) | 73.1
